Experimental data taken from ChEMBL document CHEMBL1165942, “Synthesis and anti-inflammatory activity of new arylidene-thiazolidine-2,4-diones as PPARgamma ligands” (Bioorg Med Chem, 2010).

Columns and labels:
[1] = target: T1, Peroxisome proliferator-activated receptor gamma (Homo sapiens, UniProt P37231); assay: Displacement of [3H]rosiglitazone from human PPARgamma ligand binding domain expressed in Escherichia coli BL21 after 12 hrs by liquid scintillation counting
T1 sequence (P37231 whole entry): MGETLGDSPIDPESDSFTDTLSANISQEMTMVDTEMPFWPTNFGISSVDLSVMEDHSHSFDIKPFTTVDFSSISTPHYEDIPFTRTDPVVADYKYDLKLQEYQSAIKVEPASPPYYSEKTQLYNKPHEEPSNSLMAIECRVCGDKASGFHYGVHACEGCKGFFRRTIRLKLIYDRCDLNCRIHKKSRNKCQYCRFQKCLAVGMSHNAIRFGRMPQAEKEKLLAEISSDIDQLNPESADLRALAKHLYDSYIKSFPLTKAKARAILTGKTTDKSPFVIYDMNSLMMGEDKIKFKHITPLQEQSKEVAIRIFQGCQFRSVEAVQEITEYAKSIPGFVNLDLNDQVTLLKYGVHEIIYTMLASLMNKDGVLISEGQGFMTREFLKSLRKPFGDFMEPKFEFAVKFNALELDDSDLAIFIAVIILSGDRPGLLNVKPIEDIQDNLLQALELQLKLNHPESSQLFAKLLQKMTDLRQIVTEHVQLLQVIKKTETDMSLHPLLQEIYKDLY
Procedure, shortened: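 His-tagged hPPARγ LBD purified on Co2+ affinity resin, preincubated 12 h at 4 °C with 40 nM [3H]rosiglitazone (50 Ci/mmol) in 10 mM Tris pH 8.0, 50 mM KCl, 10 mM DTT. Unlabeled ligand or DMSO vehicle added, then a further 12 h at 4 °C. Bound and free label separated on Sephadex G-25 and counted by scintillation. Results as % bound vs vehicle; Ki from concentration-dependent displacement.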

Mus musculus = assay: Antiinflammatory activity against carrageenan-induced air pouch inflammation in po dosed mouse assessed as inhibition of leukocyte infiltration administered 1 hr before carrageenan challenge measured after 6 hrs by hemocytometry relative to untreated control

| Ki [1] [µM] | SMILES | inhibition (INH) (Mus musculus) [%] |
| --- | --- | --- |
| 4 | O=C1S/C(=C\c2ccc(Cl)cc2Cl)C(=O)N1Cc1c(F)cccc1Cl | 41.6 |
|  | O=C1S/C(=C\c2ccc3c(c2)Cc2ccccc2-3)C(=O)N1Cc1cccc(Cl)c1 | 65.2 |
|  | COc1ccc(/C=C2\SC(=O)N(Cc3cccc(Cl)c3)C2=O)cc1 | 42 |
|  | COc1ccc(Br)cc1/C=C1\SC(=O)N(Cc2cccc(Cl)c2)C1=O | 47.4 |
| 43 | CS(=O)(=O)c1ccc(/C=C2\SC(=O)N(Cc3cccc(Cl)c3)C2=O)cc1 | 63.9 |
| 7.3 | CS(=O)(=O)c1ccc(/C=C2\SC(=O)N(Cc3ccccc3Br)C2=O)cc1 | 73.3 |
|  | COc1ccc(/C=C2\SC(=O)N(Cc3cccc(Cl)c3)C2=O)cc1Br | 51.5 |
| 43.6 | O=C1S/C(=C\c2ccc(-c3ccccc3)cc2)C(=O)N1Cc1cccc(Cl)c1 | 67 |
|  | CN(CCOc1ccc(CC2SC(=O)NC2=O)cc1)c1ccccn1 (stereo not drawn) [ROSIGLITAZONE] | 72 |
